According to ChEMBL document CHEMBL1221219, “Selective blockade of 2-arachidonoylglycerol hydrolysis produces cannabinoid behavioral effects” (Nat Chem Biol, 2009):
The source made the active and inactive calls. The rule behind the calls is not given here.

What was measured:
[1] = target: T1, Diacylglycerol lipase-beta (Homo sapiens) (UniProt Q8NCG7); experiment: Inhibition of recombinant DAGLbeta expressed in HEK293 cells assessed as hydrolysis of 1-stearoyl-2-arachidonoyl-glycerol to 2-AG at 25 uM after 30 mins by LC-MS method; type: cell-based
T1 sequence (whole entry): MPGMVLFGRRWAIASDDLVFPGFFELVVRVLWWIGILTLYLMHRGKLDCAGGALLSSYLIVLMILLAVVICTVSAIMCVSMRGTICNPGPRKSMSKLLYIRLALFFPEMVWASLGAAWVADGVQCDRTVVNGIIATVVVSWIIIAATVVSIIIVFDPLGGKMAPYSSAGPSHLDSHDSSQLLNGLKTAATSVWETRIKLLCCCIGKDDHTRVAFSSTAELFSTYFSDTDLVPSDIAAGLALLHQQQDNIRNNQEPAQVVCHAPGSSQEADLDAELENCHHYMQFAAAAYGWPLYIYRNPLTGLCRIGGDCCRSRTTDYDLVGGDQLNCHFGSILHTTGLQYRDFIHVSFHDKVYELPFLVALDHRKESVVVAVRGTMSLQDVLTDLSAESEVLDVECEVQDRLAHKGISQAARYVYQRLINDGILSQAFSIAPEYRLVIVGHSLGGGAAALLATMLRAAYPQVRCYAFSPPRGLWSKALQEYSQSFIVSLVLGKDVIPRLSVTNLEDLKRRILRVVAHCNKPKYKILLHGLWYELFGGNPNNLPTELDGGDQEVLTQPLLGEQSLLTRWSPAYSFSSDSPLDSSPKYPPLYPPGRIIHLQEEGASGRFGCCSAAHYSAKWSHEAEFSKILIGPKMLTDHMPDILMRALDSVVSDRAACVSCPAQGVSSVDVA

[2] = target: T1, Diacylglycerol lipase-beta (Homo sapiens); experiment: Inhibition of recombinant DAGLbeta expressed in HEK293 cells assessed as hydrolysis of 1-stearoyl-2-arachidonoyl-glycerol to 2-AG at 10 uM after 30 mins by LC-MS method; type: cell-based
[3] = target: T2, Cytosolic phospholipase A2 (Homo sapiens) (UniProt P47712); experiment: Inhibition of recombinant cPLA2 4a expressed in HEK293 cells assessed as hydrolysis of PAPC to arachidonic acid at 20 uM TLC assay; type: cell-based
T2 sequence (whole entry): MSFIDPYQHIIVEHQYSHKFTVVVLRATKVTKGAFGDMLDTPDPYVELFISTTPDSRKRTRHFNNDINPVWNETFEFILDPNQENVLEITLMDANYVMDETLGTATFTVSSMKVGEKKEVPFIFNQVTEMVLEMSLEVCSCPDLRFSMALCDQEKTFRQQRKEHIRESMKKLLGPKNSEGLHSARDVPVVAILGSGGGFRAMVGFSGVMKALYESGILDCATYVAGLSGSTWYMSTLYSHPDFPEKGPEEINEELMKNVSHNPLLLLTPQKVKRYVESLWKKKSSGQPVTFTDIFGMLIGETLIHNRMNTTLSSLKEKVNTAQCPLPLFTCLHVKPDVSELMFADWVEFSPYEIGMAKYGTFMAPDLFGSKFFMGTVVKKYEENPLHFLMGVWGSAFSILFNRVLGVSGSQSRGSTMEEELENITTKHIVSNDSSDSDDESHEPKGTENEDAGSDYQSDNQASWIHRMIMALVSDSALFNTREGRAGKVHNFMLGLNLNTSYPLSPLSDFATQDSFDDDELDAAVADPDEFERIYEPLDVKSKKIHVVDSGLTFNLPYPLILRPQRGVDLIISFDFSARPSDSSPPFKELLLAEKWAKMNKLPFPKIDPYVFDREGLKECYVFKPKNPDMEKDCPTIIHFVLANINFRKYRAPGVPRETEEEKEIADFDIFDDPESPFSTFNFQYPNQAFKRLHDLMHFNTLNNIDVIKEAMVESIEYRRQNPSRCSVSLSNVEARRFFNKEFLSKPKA

Mus musculus [4] = experiment: Inhibition of FAS in C57B1/6J mouse brain membrane at 16 mg/kg, ip after 4 hrs by competitive activity-based protein profiling-MudPIT method; type: functional, organism-based; set-up: dose 16 mg/kg
Method in brief: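 After i.p. dosing in 4:1 PEG300:Tween80, male C57Bl/6J mice were killed at 4 h. Brain membrane proteomes from treated and vehicle mice were labelled with FP-biotin. Labelled proteins were enriched on avidin, digested on-bead with trypsin and analysed by multidimensional LC-MS. Proteins were identified by SEQUEST, and dosed samples were compared with vehicle.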

Mus musculus [5] = experiment: Inhibition of AChE in C57B1/6J mouse brain membrane at 16 mg/kg, ip after 4 hrs by competitive activity-based protein profiling-MudPIT method; type: functional, organism-based; set-up: dose 16 mg/kg
Method in brief: (§1)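 Mice were dosed 16 mg kg^-1 i.p. or vehicle and killed at 4 h. Brain membrane proteomes were labelled with FP-biotin, avidin-enriched, trypsin-digested on bead, analysed by multidimensional LC-MS and identified by SEQUEST.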

Mus musculus [6] = experiment: Inhibition of ABHD10 in C57B1/6J mouse brain membrane at 16 mg/kg, ip after 4 hrs by competitive activity-based protein profiling-MudPIT method; type: functional, organism-based; set-up: dose 16 mg/kg; method in brief: as §1
Mus musculus [7] = experiment: Inhibition of DPP9 in C57B1/6J mouse brain membrane at 16 mg/kg, ip after 4 hrs by competitive activity-based protein profiling-MudPIT method; type: functional, organism-based; set-up: dose 16 mg/kg; method in brief: as §1
Mus musculus [8] = experiment: Inhibition of ABHD11 in C57B1/6J mouse brain membrane at 16 mg/kg, ip after 4 hrs by competitive activity-based protein profiling-MudPIT method; type: functional, organism-based; set-up: dose 16 mg/kg; method in brief: as §1
Mus musculus [9] = experiment: Inhibition of FAAH in C57B1/6J mouse brain membrane at 10 mg/kg, ip by competitive activity-based protein profiling method; type: functional, organism-based; set-up: dose 10 mg/kg
Mus musculus [10] = experiment: Inhibition of FAAH in C57B1/6J mouse brain membrane assessed as elevated level of anandamide at 10 mg/kg, ip by competitive activity-based protein profiling method; type: functional, organism-based; set-up: dose 10 mg/kg
Mus musculus [11] = experiment: Change in arachidonic acid levels in intraperitoneally dosed C57B1/6J mouse brain by LC-MS; type: functional, organism-based
Method in brief: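 Male C57Bl/6J mice given 4, 8, 16 or 40 mg kg^-1 i.p. in 4:1 PEG300:Tween80 at 4 μl g^-1, or vehicle, and killed after 4 h. Whole-brain lipids were quantified by LC-MS.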

Mus musculus [12] = experiment: Inhibition of MAGL in C57B1/6 mouse nucleus accumbens assessed as increase in interstitial level of 2-AG at 10 mg/kg, ip by following neuronal depolarization by microdialysis; type: functional, organism-based; set-up: dose 10 mg/kg
Method in brief: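 Male C57Bl/6 mice received 10 mg kg^-1 i.p. 1 h before neuronal depolarization. 2-AG and AEA were sampled by in vivo microdialysis from the nucleus accumbens.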

Mus musculus [13] = experiment: Inhibition of MAGL in C57B1/6J mouse brain membrane assessed as increase in 2-AG level at 16 mg/kg, ip upto 24 hrs by competitive activity-based protein profiling method relative to control; type: functional; conditions: route intraperitoneal
Method in brief: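 Male C57Bl/6J mice dosed i.p. in 4:1 v/v PEG300:Tween80, with vehicle controls; killed at set times (0.5-24 h, or 4 h). Brain membrane 2-AG hydrolysis measured by LC-MS substrate assay, and brain 2-AG measured by lipid LC-MS, relative to vehicle.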

Mus musculus [14] = experiment: Antinociceptive activity against formalin-induced pain in C57B1/6J mouse assessed as paw lifting or licking during late phase (20-40 mins) at 40 m/kg, po administered 2 hrs before formalin challenge; type: functional, organism-based

O=C(Oc1ccc([N+](=O)[O-])cc1)N1CCC(C(O)(c2ccc3c(c2)OCO3)c2ccc3c(c2)OCO3)CC1
inhibition [1]: inactive | inhibition [2]: inactive | inhibition [3]: inactive | inhibition (Mus musculus [4]): inactive | inhibition (Mus musculus [5]): inactive | inhibition (Mus musculus [6]): inactive | inhibition (Mus musculus [7]): inactive | inhibition (Mus musculus [8]): inactive | inhibition (Mus musculus [9]): Active | inhibition (Mus musculus [10]): Active | Activity (Mus musculus [11]): inactive | inhibition (Mus musculus [12]): Active | inhibition in vivo at 16 mg/kg (Mus musculus [13]): > 80% | Activity (Mus musculus [14]): Active
